ChEMBL document CHEMBL1149572, “2-Aryl-N-acyl indole derivatives as liver X receptor (LXR) agonists” (Bioorg Med Chem Lett, 2007)
pEC50: −log10 of the molar value. One block for each compound: values may come before it.

Legend:
[1] = biological target: T1, Oxysterols receptor LXR-beta (Homo sapiens, UniProt P55055); experiment: Agonist activity at human LXRbeta receptor transfected in COS7 cells after 16 hrs by reporter transactivation assay relative to GW-3965; type: functional, cell-based; conditions: cos-7
T1 sequence (P55055 whole entry): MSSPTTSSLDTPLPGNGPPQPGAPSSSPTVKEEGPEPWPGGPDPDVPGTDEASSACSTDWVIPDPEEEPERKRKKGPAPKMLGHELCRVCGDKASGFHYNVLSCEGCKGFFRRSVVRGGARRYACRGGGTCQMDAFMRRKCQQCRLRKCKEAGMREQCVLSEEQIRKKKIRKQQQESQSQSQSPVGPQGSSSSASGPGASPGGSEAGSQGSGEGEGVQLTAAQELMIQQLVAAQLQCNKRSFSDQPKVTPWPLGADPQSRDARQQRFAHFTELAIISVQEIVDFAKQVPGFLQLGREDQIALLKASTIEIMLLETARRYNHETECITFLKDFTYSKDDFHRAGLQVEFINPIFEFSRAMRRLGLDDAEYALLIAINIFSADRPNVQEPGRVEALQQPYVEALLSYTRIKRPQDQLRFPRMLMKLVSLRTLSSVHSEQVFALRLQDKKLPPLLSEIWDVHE
Procedure, shortened: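 COS-7 cells were transfected for 24 h with human LXRb, RXRa and an LXR-response-element luciferase reporter, then exposed to vehicle or compound for 16 h. Luciferase in the lysate was quantified and expressed as percent of the maximum induction given by GW3965. Values come from quadruplicates in a single experiment.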

THP-1 [2] = experiment: Induction of ABCA1 gene expression in THP1 cells at 10 uM relative to control; type: functional, Homo sapiens
HepG2 [3] = experiment: Induction of SREBP1c gene expression in HepG2 cells at 10 uM relative to control; type: functional, Homo sapiens
THP-1 [4] = experiment: Induction of cholesterol efflux in THP1 cells at 10 uM relative to control; type: functional, Homo sapiens
Procedure, shortened: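 THP-1 cells differentiated to macrophages with 200 nM PMA for 30 h. Labelled with 1,2-3H(N)-cholesterol for 18 h alongside acLDL and 200 nM PMA. Exposed to vehicle or compound for 6 h in serum-free medium with 2 mg/ml BSA, then 18 h more with apoA-I added. Supernatant radioactivity read as fold-induction over vehicle. Mean of triplicates, single experiment.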

HepG2 [5] = experiment: Induction of Lipogenesis in HepG2 cells at 10 uM relative to control; type: functional, Homo sapiens
Procedure, shortened: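 HepG2 cells pre-treated with vehicle or compound for 24 h, then given [14C]-glycerol and cultured a further 48 h. Cellular triglycerides extracted, separated by TLC and quantified by phosphorimaging. Lipogenesis expressed as fold-induction over vehicle-only control. Mean of triplicate samples, single experiment.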

[6] = biological target: T1, Oxysterols receptor LXR-beta; experiment: Agonist activity at human LXRbeta receptor after 1 hr by HTRF cofactor recruitment assay; type: functional
Procedure, shortened: (§1)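 Cofactor recruitment was read by HTRF. Buffer was 50 mM Tris pH 7.5 with 50 mM KCl, 1 mM EDTA, 0.1% BSA and 1 mM DTT. Mixtures were shaken for 1 h at room temperature. Values are means of duplicates from a single experiment.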

[7] = biological target: T2, Oxysterols receptor LXR-alpha (Homo sapiens, UniProt Q13133); experiment: Agonist activity at human LXRalpha receptor after 1 hr by HTRF cofactor recruitment assay; type: functional; procedure, shortened: as §1
T2 sequence (Q13133 whole entry): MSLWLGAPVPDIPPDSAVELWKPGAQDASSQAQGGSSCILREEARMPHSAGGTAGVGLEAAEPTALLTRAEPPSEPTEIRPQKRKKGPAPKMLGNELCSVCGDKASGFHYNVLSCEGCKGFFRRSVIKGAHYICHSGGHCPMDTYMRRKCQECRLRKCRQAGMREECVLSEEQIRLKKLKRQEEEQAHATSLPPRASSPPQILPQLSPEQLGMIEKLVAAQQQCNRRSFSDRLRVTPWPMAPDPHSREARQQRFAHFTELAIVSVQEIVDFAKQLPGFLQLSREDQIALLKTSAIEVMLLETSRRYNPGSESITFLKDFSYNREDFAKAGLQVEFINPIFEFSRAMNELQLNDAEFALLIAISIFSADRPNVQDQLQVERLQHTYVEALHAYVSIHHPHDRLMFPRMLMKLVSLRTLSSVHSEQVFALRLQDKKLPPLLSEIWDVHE

[8] = biological target: T1, Oxysterols receptor LXR-beta; experiment: Agonist activity at human LXRbeta receptor transfected in COS7 cells after 16 hrs by reporter transactivation assay; type: functional, cell-based, COS-7
Procedure, shortened: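 COS-7 cells were co-transfected for 24 h with human LXRb, RXRa and a luciferase reporter carrying three tandem LXR response elements. Cells were then treated with vehicle or compound for 16 h, and luciferase activity was measured in the lysate. EC50 was calculated from means of quadruplicates in a single experiment.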

THP-1 [9] = experiment: Induction of cholesterol efflux in THP1 cells; type: functional, cell-based; conditions: Homo sapiens

Efficacy [1]: 100%
SMILES: O=C(O)Cc1cccc(OCCCN(Cc2cccc(C(F)(F)F)c2Cl)CC(c2ccccc2)c2ccccc2)c1
Ratio (THP-1 [2]): 10.7
Ratio (HepG2 [3]): 5.2
Ratio (THP-1 [4]): 1.8
Ratio (HepG2 [5]): 2.7

pEC50 [6]: 5.75
SMILES: CC(C)(C)OC(=O)n1c(-c2ccc(CCC(=O)Nc3ccccc3)cc2)cc2ccccc21

pEC50 [6]: 5.82
SMILES: CC(C)CNC(=O)CCc1ccc(-c2cc3ccccc3n2C(=O)OC(C)(C)C)cc1

pEC50 [6]: 6.66
SMILES: CC(C)(C)OC(=O)n1c(-c2ccc(CNS(=O)(=O)c3ccccc3)cc2)cc2ccccc21

pEC50 [6]: 6.64
SMILES: CC(C)(C)OC(=O)n1c(-c2ccc(CCc3ccc(-c4ccccn4)s3)cc2)cc2ccccc21

pEC50 [6]: 7.24
pEC50 [7]: 5.95
pEC50 [8]: 6.55
Efficacy [1]: 70%
pEC50 (THP-1 [9]): 5.62
SMILES: CC(C)(C)OC(=O)n1c(-c2ccc(CCC(N)=O)cc2)cc2ccccc21
Ratio (THP-1 [2]): 5.7
Ratio (HepG2 [3]): 4
Ratio (THP-1 [4]): 1.9
Ratio (HepG2 [5]): 2.7

pEC50 [6]: 5.76
SMILES: CC(C)(C)OC(=O)n1c(-c2ccc(CCNC(=O)c3ccccc3)cc2)cc2ccccc21

pEC50 [6]: 6.66
pEC50 [7]: 5.94
pEC50 [8]: 5.34
Efficacy [1]: 76%
pEC50 (THP-1 [9]): 5.15
SMILES: CC(C)(C)OC(=O)n1c(-c2ccc(CCC(=O)O)cc2)cc2ccccc21
Ratio (THP-1 [2]): 5.5
Ratio (THP-1 [4]): 1.4
Ratio (HepG2 [5]): 1.2

pEC50 [6]: 5.25
SMILES: CC(C)(C)OC(=O)n1c(-c2ccc(CN)cc2)cc2ccccc21

pEC50 [6]: 5.31
SMILES: CC(C)(C)OC(=O)n1c(-c2ccc(/C=C/C(N)=O)cc2)cc2ccccc21

pEC50 [6]: 6.31
SMILES: CNC(=O)CCc1ccc(-c2cc3ccccc3n2C(=O)OC(C)(C)C)cc1

pEC50 [6]: 5.74
SMILES: CC(C)(C)OC(=O)n1c(-c2ccc(CNC(=O)c3ccccc3)cc2)cc2ccccc21

pEC50 [6]: 6.89
pEC50 [7]: 5.92
pEC50 [8]: 6.24
Efficacy [1]: 45%
pEC50 (THP-1 [9]): 5.61
SMILES: CC(C)(C)OC(=O)n1c(-c2ccc(CCC#N)cc2)cc2ccccc21
Ratio (THP-1 [2]): 6
Ratio (HepG2 [3]): 2.5
Ratio (THP-1 [4]): 2.2
Ratio (HepG2 [5]): 2.5

pEC50 [6]: 6.38
SMILES: CC(C)(C)OC(=O)n1c(-c2cccc(CCNS(=O)(=O)c3ccccc3)c2)cc2ccccc21

pEC50 [6]: 6.38
SMILES: CC(C)(C)OC(=O)n1c(-c2ccc(OCCO)cc2)cc2ccccc21

pEC50 [6]: 5.88
SMILES: CC(C)(C)OC(=O)n1c(-c2ccc(NS(=O)(=O)c3ccccc3)cc2)cc2ccccc21

pEC50 [6]: 6.44
SMILES: CC(C)(C)OC(=O)n1c(-c2ccc(CCCNC(=O)c3ccccc3)cc2)cc2ccccc21

pEC50 [6]: 6.92
SMILES: CC(C)(C)OC(=O)n1c(-c2ccc(CCNS(=O)(=O)c3ccccc3)cc2)cc2ccccc21

Efficacy [1]: 43%
SMILES: CC(C)(C)OC(=O)n1c(-c2ccc3c(c2)CC(NS(=O)(=O)c2ccccc2)C3)cc2ccccc21 (centres undefined)
Ratio (THP-1 [2]): 8.4
Ratio (HepG2 [3]): 3.1
Ratio (THP-1 [4]): 1.6
Ratio (HepG2 [5]): 3.1

pEC50 [6]: 7.92
pEC50 [7]: 6.66
pEC50 [8]: 7.38
Efficacy [1]: 39%
pEC50 (THP-1 [9]): 7.29
SMILES: N#CCCc1ccc(-c2cc3ccccc3n2C(=O)c2ccccc2)cc1
Ratio (THP-1 [2]): 10.3
Ratio (HepG2 [3]): 5.3
Ratio (THP-1 [4]): 1.7
Ratio (HepG2 [5]): 4

pEC50 [6]: 6.46
SMILES: CC(C)(C)OC(=O)n1c(-c2ccc(CCCNS(=O)(=O)c3ccccc3)cc2)cc2ccccc21

pEC50 [6]: 6.52
SMILES: CC(C)(C)OC(=O)n1c(-c2ccc(CC#N)cc2)cc2ccccc21

pEC50 [6]: 5.75
SMILES: O=C(NCCc1ccc(-c2cc3ccccc3n2C(=O)c2ccccc2)cc1)c1ccccc1

pEC50 [6]: 7.24
SMILES: CC(C)(C)OC(=O)n1c(-c2ccc(CCNS(=O)(=O)c3cccs3)cc2)cc2ccccc21

pEC50 [6]: 6.42
SMILES: CC(C)(C)OC(=O)n1c(-c2ccc(CCCO)cc2)cc2ccccc21
